From ChEMBL document CHEMBL1152380, “The synthesis and biological evaluation of a novel series of C7 non-basic substituted fluoroquinolones as antibacterial agents” (2009)
Converted amounts (≈) assume the structure as drawn.

Columns and labels:
Format in all cases: functional
Staphylococcus aureus [1] = assay: Antibacterial activity against Staphylococcus aureus ATCC 25923 by microbroth dilution technique
In short: (§1)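 MIC, taken as the lowest drug concentration that prevents visible growth, determined by broth microdilution following the National Committee for Clinical and Laboratory Standards method. Strains were reference strains from the American Type Culture Collection or clinical isolates from the hospital culture collection.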

Staphylococcus aureus [2] = assay: Antibacterial activity against multidrug-resistant Staphylococcus aureus clinical isolates by microbroth dilution technique
Streptococcus pneumoniae [3] = assay: Antibacterial activity against Streptococcus pneumoniae ATCC 49619 by microbroth dilution technique
In short: (§2)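 Broth microdilution run to the National Committee for Clinical and Laboratory Standards method. MIC is taken as the lowest drug concentration that prevents visible bacterial growth. Strains were clinical isolates from a hospital culture collection or ATCC reference strains.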

Streptococcus pneumoniae [4] = assay: Antibacterial activity against multidrug-resistant Streptococcus pneumoniae clinical isolates by microbroth dilution technique
[5] = test system: Staphylococcus epidermidis; assay: Antibacterial activity against Staphylococcus epidermidis ATCC 12228 by microbroth dilution technique; in short: as §1
Enterococcus faecalis = assay: Antibacterial activity against Enterococcus faecalis ATCC 29212 by microbroth dilution technique; in short: as §1
Escherichia coli = assay: Antibacterial activity against Escherichia coli ATCC 25922 by microbroth dilution technique; in short: as §1
Pseudomonas aeruginosa [6] = assay: Antibacterial activity against Pseudomonas aeruginosa ATCC 27853 by microbroth dilution technique; in short: as §2
Pseudomonas aeruginosa [7] = assay: Antibacterial activity against multidrug-resistant Pseudomonas aeruginosa clinical isolates by microbroth dilution technique
[8] = Staphylococcus aureus, ATCC 25923, read-out: MIC
[9] = Streptococcus pneumoniae, ATCC 49619, read-out: MIC
[10] = Streptococcus pneumoniae, read-out: MIC
[11] = Staphylococcus epidermidis, ATCC 12228, read-out: MIC
[12] = Enterococcus faecalis, ATCC 29212, read-out: MIC
[13] = Escherichia coli, ATCC 25922, read-out: MIC
[14] = Pseudomonas aeruginosa, ATCC 27853, read-out: MIC
[15] = Pseudomonas aeruginosa, read-out: MIC

SMILES	MIC (Staphylococcus aureus [1]; [8])	MIC (Staphylococcus aureus [2])	MIC (Streptococcus pneumoniae [3]; [9])	MIC (Streptococcus pneumoniae [4]; [10])	MIC [5, 11]	MIC (Enterococcus faecalis; [12])	MIC (Escherichia coli; [13])	MIC (Pseudomonas aeruginosa [6]; [14])	MIC (Pseudomonas aeruginosa [7]; [15])	MIC (Staphylococcus aureus [1])	MIC (Streptococcus pneumoniae [3])	MIC (Streptococcus pneumoniae [4])	MIC [5]	MIC (Enterococcus faecalis)	MIC (Escherichia coli)	MIC (Pseudomonas aeruginosa [6])	MIC (Pseudomonas aeruginosa [7])
O=C(O)c1cn(C2CC2)c2nc(N3CC4CC3CS4)c(F)cc2c1=O (stereo not given)	0.016 mg/L (≈ 0.0443 µM)	> 32 mg/L	0.031 mg/L (≈ 0.0858 µM)	0.031 mg/L (≈ 0.0858 µM)	0.125 mg/L (≈ 0.346 µM)	0.125 mg/L (≈ 0.346 µM)	0.125 mg/L (≈ 0.346 µM)	2 mg/L (≈ 5.53 µM)	32 mg/L (≈ 88.5 µM)	–	–	–	–	–	–	–	–
O=C(O)c1cn(C2CC2)c2nc(N3C[C@@H](O)[C@H](O)C3)c(F)cc2c1=O	4 mg/L (≈ 11.5 µM)	> 32 mg/L	2 mg/L (≈ 5.73 µM)	2 mg/L (≈ 5.73 µM)	> 32 mg/L	2 mg/L (≈ 5.73 µM)	4 mg/L (≈ 11.5 µM)	32 mg/L (≈ 91.6 µM)	32 mg/L (≈ 91.6 µM)	–	–	–	–	–	–	–	–
CC(C)(C)OC(=O)N1CC2CC1CN2c1nc2c(cc1F)c(=O)c(C(=O)O)cn2C1CC1 (stereo not given)	0.25 mg/L (≈ 0.562 µM)	> 32 mg/L	2 mg/L (≈ 4.5 µM)	0.5 mg/L (≈ 1.12 µM)	4 mg/L (≈ 9 µM)	0.5 mg/L (≈ 1.12 µM)	4 mg/L (≈ 9 µM)	32 mg/L (≈ 72 µM)	32 mg/L (≈ 72 µM)	–	–	–	–	–	–	–	–
O=C(O)c1cn(C2CC2)c2nc(N3CCC[C@H]3Cn3cc(CO)nn3)c(F)cc2c1=O	32 mg/L (≈ 74.7 µM)	> 32 mg/L	8 mg/L (≈ 18.7 µM)	4 mg/L (≈ 9.34 µM)	32 mg/L (≈ 74.7 µM)	4 mg/L (≈ 9.34 µM)	32 mg/L (≈ 74.7 µM)	32 mg/L (≈ 74.7 µM)	32 mg/L (≈ 74.7 µM)	–	–	–	–	–	–	–	–
C[C@@H](O)[C@@H]1C[C@@H](O)CN1c1nc2c(cc1F)c(=O)c(C(=O)O)cn2C1CC1	32 mg/L (≈ 84.8 µM)	> 32 mg/L	2 mg/L (≈ 5.3 µM)	8 mg/L (≈ 21.2 µM)	> 32 mg/L	2 mg/L (≈ 5.3 µM)	16 mg/L (≈ 42.4 µM)	32 mg/L (≈ 84.8 µM)	32 mg/L (≈ 84.8 µM)	–	–	–	–	–	–	–	–
C[C@H](O)[C@@H]1C[C@@H](O)CN1c1nc2c(cc1F)c(=O)c(C(=O)O)cn2C1CC1	16 mg/L (≈ 42.4 µM)	> 32 mg/L	1 mg/L (≈ 2.65 µM)	2 mg/L (≈ 5.3 µM)	32 mg/L (≈ 84.8 µM)	4 mg/L (≈ 10.6 µM)	8 mg/L (≈ 21.2 µM)	32 mg/L (≈ 84.8 µM)	32 mg/L (≈ 84.8 µM)	–	–	–	–	–	–	–	–
O=C(O)c1cn(C2CC2)c2nc(N3CC4CC3CS4(=O)=O)c(F)cc2c1=O (stereo not given)	0.016 mg/L (≈ 0.0407 µM)	> 32 mg/L	0.063 mg/L (≈ 0.16 µM)	0.031 mg/L (≈ 0.0788 µM)	0.5 mg/L (≈ 1.27 µM)	0.063 mg/L (≈ 0.16 µM)	0.125 mg/L (≈ 0.318 µM)	8 mg/L (≈ 20.3 µM)	32 mg/L (≈ 81.3 µM)	–	–	–	–	–	–	–	–
COC(=O)[C@@H]1C[C@@H](n2cc(CO)nn2)CN1c1nc2c(cc1F)c(=O)c(C(=O)O)cn2C1CC1	4 mg/L (≈ 8.47 µM)	> 32 mg/L	1 mg/L (≈ 2.12 µM)	1 mg/L (≈ 2.12 µM)	8 mg/L (≈ 16.9 µM)	0.5 mg/L (≈ 1.06 µM)	4 mg/L (≈ 8.47 µM)	32 mg/L (≈ 67.7 µM)	> 32 mg/L	–	–	–	–	–	–	–	–
COC(=O)[C@@H]1C[C@@H](O)CN1c1nc2c(cc1F)c(=O)c(C(=O)O)cn2C1CC1	2 mg/L (≈ 5.11 µM)	> 32 mg/L	0.5 mg/L (≈ 1.28 µM)	0.5 mg/L (≈ 1.28 µM)	16 mg/L (≈ 40.9 µM)	1 mg/L (≈ 2.56 µM)	8 mg/L (≈ 20.4 µM)	32 mg/L (≈ 81.8 µM)	32 mg/L (≈ 81.8 µM)	–	–	–	–	–	–	–	–
O=C(O)c1cn(C2CC2)c2nc(N3C[C@H](O)C[C@H]3CO)c(F)cc2c1=O	16 mg/L (≈ 44 µM)	> 32 mg/L	8 mg/L (≈ 22 µM)	8 mg/L (≈ 22 µM)	> 32 mg/L	4 mg/L (≈ 11 µM)	32 mg/L (≈ 88.1 µM)	32 mg/L (≈ 88.1 µM)	32 mg/L (≈ 88.1 µM)	–	–	–	–	–	–	–	–
O=C(O)c1cn(C2CC2)c2nc(N3CCC[C@H]3Cn3cc(-c4ccccc4)nn3)c(F)cc2c1=O	1 mg/L (≈ 2.11 µM)	–	–	–	> 32 mg/L	4 mg/L (≈ 8.43 µM)	> 32 mg/L	> 32 mg/L	–	–	–	–	–	–	–	–	–
O=C(O)c1cn(C2CC2)c2nc(N3CCC[C@H]3CO)c(F)cc2c1=O	0.5 mg/L (≈ 1.44 µM)	> 32 mg/L	0.5 mg/L (≈ 1.44 µM)	0.5 mg/L (≈ 1.44 µM)	8 mg/L (≈ 23 µM)	0.5 mg/L (≈ 1.44 µM)	2 mg/L (≈ 5.76 µM)	32 mg/L (≈ 92.1 µM)	32 mg/L (≈ 92.1 µM)	–	–	–	–	–	–	–	–
COC(=O)[C@@H]1C[C@@H](n2cc(Cc3ccccc3)nn2)CN1c1nc2c(cc1F)c(=O)c(C(=O)O)cn2C1CC1	> 32 mg/L	> 32 mg/L	4 mg/L (≈ 7.51 µM)	8 mg/L (≈ 15 µM)	> 32 mg/L	16 mg/L (≈ 30 µM)	32 mg/L (≈ 60.1 µM)	32 mg/L (≈ 60.1 µM)	32 mg/L (≈ 60.1 µM)	–	–	–	–	–	–	–	–
O=C(O)c1cn(C2CC2)c2nc(N3CC4CC3C[S+]4[O-])c(F)cc2c1=O (stereo in doubt; 6.26)	–	–	–	–	–	–	–	–	32 mg/L (≈ 84.8 µM)	1 mg/L (≈ 2.65 µM)	0.125 mg/L (≈ 0.331 µM)	0.125 mg/L (≈ 0.331 µM)	1 mg/L (≈ 2.65 µM)	0.25 mg/L (≈ 0.662 µM)	0.5 mg/L (≈ 1.32 µM)	16 mg/L (≈ 42.4 µM)	–
O=C(O)c1cn(C2CC2)c2nc(N3CC4CC3C[S+]4[O-])c(F)cc2c1=O (stereo in doubt; 6.28)	–	> 32 mg/L	–	0.25 mg/L (≈ 0.662 µM)	–	–	1 mg/L (≈ 2.65 µM)	32 mg/L (≈ 84.8 µM)	–	4 mg/L (≈ 10.6 µM)	0.5 mg/L (≈ 1.32 µM)	–	4 mg/L (≈ 10.6 µM)	1 mg/L (≈ 2.65 µM)	–	–	32 mg/L (≈ 84.8 µM)
O=C(O)c1cn(C2CC2)c2cc(N3CCNCC3)c(F)cc2c1=O [CIPROFLOXACIN]	–	–	–	–	0.5 mg/L (≈ 1.51 µM)	0.5 mg/L (≈ 1.51 µM)	–	–	–	–	–	–	–	–	–	–	–
CN[C@H](CC(C)C)C(=O)N[C@H]1C(=O)N[C@@H](CC(N)=O)C(=O)N[C@H]2C(=O)N[C@H]3C(=O)N[C@H](C(=O)N[C@H](C(=O)O)c4cc(O)cc(O)c4-c4cc3ccc4O)[C@H](O)c3ccc(c(Cl)c3)Oc3cc2cc(c3O[C@@H]2O[C@H](CO)[C@@H](O)[C@H](O)[C@H]2O[C@H]2C[C@](C)(N)[C@H](O)[C@H](C)O2)Oc2ccc(cc2Cl)[C@H]1O [VANCOMYCIN]	–	–	1 mg/L (≈ 0.69 µM)	2 mg/L (≈ 1.38 µM)	–	0.5 mg/L (≈ 0.345 µM)	–	–	–	–	–	–	–	–	–	–	–
